Data published in PMC12530853 (RSC Advances, 2025).
≈ marks a conversion by molar mass, not a printed value. Entries after “also recorded” stand apart in the source; their conditions may differ.

Columns and labels:
[1] = system: CYP24A1 mRNA in HEK293T cells; experiment: CYP24A1 mRNA levels by quantitative PCR; assay type: cell-based
C. albicans ATCC 10231 [2] = experiment: Minimum inhibitory concentration; assay type: cell-based; conditions: Candida albicans, ATCC10231, read-out: Minimum inhibitory concentration (MIC) C. albicans ATCC 10231
Method in brief: (§1)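 Exponential-phase yeast were washed three times in PBS and suspended at 1 × 10^3 CFU/mL in RPMI 1640. Test compound and fluconazole comparator were twofold serially diluted in microplates, each concentration in triplicate wells. Growth was read as OD600, from which the MIC was determined.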

C. albicans ATCC 14053 = experiment: Minimum inhibitory concentration; assay type: cell-based; conditions: Candida albicans, ATCC14053, read-out: Minimum inhibitory concentration (MIC) C. albicans ATCC 14053
Method in brief: as §1

F. solani 46492 = experiment: Activity against additional fungal strains; assay type: cell-based; conditions: Table 2; no quantity or unit printed
Method in brief: (§2)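 Fungi in exponential phase were washed three times in PBS and resuspended at 1 × 10^3 CFU mL−1 in RPMI 1640. Test compound and fluconazole were serially diluted twofold in 96-well plates, in triplicate wells per concentration. MIC was derived from OD600 readings.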

[3] = system: C. albicans ATCC 10231 biofilm; experiment: Inhibition of biofilm formation; assay type: cell-based; conditions: in vitro
Method in brief: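 Exponential-phase fungi at 1 × 10^6 CFU mL−1 in RPMI 1640 were allowed to adhere for 1.5 h at 37 °C, then washed twice with PBS. Fresh RPMI containing graded concentrations of test compound was added for 24 h at 37 °C in the dark. Adherent cells were stained for 3 h at 37 °C and OD was read. Results are given as % inhibition of formation.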

C. albicans ATCC 24433 = experiment: Activity against additional fungal strains; assay type: cell-based; conditions: Table 2; no quantity or unit printed
Method in brief: as §2

Calcein leakage assay = conditions: liposomes mimicking fungal membranes
Method in brief: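 Large unilamellar vesicles of DOPC/DOPE/PI (2:1:1) with 15 wt% ergosterol were made by film hydration in 80 mM calcein, 50 mM HEPES, 100 mM NaCl, 0.3 mM EDTA, pH 7.4. They were freeze–thawed 10×, extruded through 100 nm filters, gel-filtered, and quantified by total phosphorus. Test compound was added in HEPES buffer with 5% DMF. Read at ex 490/em 520 nm; % leakage = (Ft−Fmin)/(Fmax−Fmin)×100, with Fmax from 1% Triton X-100.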

C. albicans ATCC 10231 [4] = experiment: Drug-resistance study; assay type: cell-based; conditions: after 28 serial passages
Method in brief: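 Resistance development in C. albicans: the MIC of the test compound was first determined by the fungal broth microdilution method, then that determination was repeated continuously over 28 days.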

rabbit red blood cells = experiment: Hemolysis assay; assay type: cell-based
Method in brief: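 Rabbit erythrocytes (4% v/v in PBS) were mixed 1:1 with test compound in PBS, giving final concentrations of 2–256 μg mL−1, and incubated for 1 h at 37 °C. Samples were centrifuged at 1000g for 5 min and supernatant A490 was read. Controls were 1% Triton X-100 and PBS. Hemolysis (%) = [(sample − PBS)/(Triton − PBS)] × 100, in triplicate.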

[5] = system: metabolic clearance of 1,25(OH)2D3 in HEK293T cells; experiment: Retention of 1,25; assay type: cell-based; conditions: 10^−7 M compound; after 24 h; LC-MS/MS
C. albicans ATCC 90028 = experiment: Activity against additional fungal strains; assay type: cell-based; conditions: Table 2; no quantity or unit printed
Method in brief: as §2

[6] = system: C. albicans ATCC 10231 biofilm; experiment: Biofilm eradication; assay type: cell-based; conditions: in vitro
Method in brief: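 Overnight C. albicans was adjusted to 1 × 10^6–10^7 CFU mL−1 and grown statically for 24 h at 37 °C to give mature biofilms. After two PBS rinses, biofilms were treated with test compound in fresh medium for 24 h at 37 °C; amphotericin B was the positive control and medium alone the negative control. Staining used 0.1% crystal violet for 15 min, then 95% ethanol solubilisation and OD590. Eradication (%) = [1 − OD_test/OD_negative] × 100.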

FO MYA 3461 = experiment: Activity against additional fungal strains; assay type: cell-based; conditions: Table 2; no quantity or unit printed
Method in brief: as §2

[7] = system: A. brasiliensis TCC 16404; experiment: Activity against additional fungal strains; assay type: cell-based; conditions: Table 2; no quantity or unit printed
Method in brief: as §2

[8] = system: various bacteria and fungi; experiment: Broad-spectrum antibacterial and antifungal MIC; assay type: cell-based; conditions: read-out: MIC (broad-spectrum antibacterial and antifungal activity)
C. albicans ATCC 10231 [9] = experiment: Time–kill kinetics; assay type: cell-based; conditions: 8 × MIC, after 8 h
Method in brief: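 C. albicans in exponential phase was diluted to 1.5 × 10^6 cells per mL in RPMI 1640, in 5 mL tubes. Drug was added and tubes were shaken at 200 rpm and 30 °C. 100 μL aliquots went to microtiter wells, were incubated at 37 °C, and OD600 was read to estimate cell concentration.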

CYP24A1 = biological target: T1, CYP24A1 (Homo sapiens, UniProt Q07973); experiment: CYP24-inhibition assay; assay type: biochemical
T1 sequence (Q07973 36-514): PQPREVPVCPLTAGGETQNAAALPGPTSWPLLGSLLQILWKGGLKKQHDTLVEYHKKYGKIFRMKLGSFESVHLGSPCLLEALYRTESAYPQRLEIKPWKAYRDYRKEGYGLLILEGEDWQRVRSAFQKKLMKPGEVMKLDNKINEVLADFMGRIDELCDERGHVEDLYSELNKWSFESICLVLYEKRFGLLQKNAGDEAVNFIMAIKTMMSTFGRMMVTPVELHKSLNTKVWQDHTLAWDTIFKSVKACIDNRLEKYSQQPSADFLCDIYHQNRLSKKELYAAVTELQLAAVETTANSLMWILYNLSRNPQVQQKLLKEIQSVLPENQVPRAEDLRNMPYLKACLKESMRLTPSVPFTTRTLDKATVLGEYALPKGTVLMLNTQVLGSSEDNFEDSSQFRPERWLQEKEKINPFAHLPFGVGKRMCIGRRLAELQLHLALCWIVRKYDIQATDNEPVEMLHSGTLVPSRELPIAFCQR
Method in brief: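 Reconstituted system: 5 nM CYP24, 0.5 μM adrenodoxin and 0.05 μM adrenodoxin reductase in 100 mM Tris–HCl pH 7.4 with 1 mM EDTA. Test compound (50–200 μM) was preincubated for 15 min at room temperature. 5 μM 1,25-D3 and 1 mM NADPH were then added for 10 min at 37 °C. The reaction was stopped with 4 volumes of chloroform/methanol 3:1, and conversion was measured by C18 HPLC with UV detection at 265 nm.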

F. solani 52628 = experiment: Activity against additional fungal strains; assay type: cell-based; conditions: Table 2; no quantity or unit printed
Method in brief: as §2

[10] = Cytotoxicity, CCK-8 assay; assay type: cell-based; conditions: human, HUVECs (human umbilical vein endothelial cells)
[11] = Cytotoxicity, CCK-8 assay; assay type: cell-based; conditions: human, Caco-2
C. albicans ATCC 10231 [12] = experiment: SYTOX Green membrane integrity assay; assay type: cell-based; conditions: 4 × MIC; over 20 min
Method in brief: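 Overnight C. albicans was washed three times in PBS and set to OD600 0.2 in PBS. Cells were loaded with 0.3 μM SYTOX Green in the dark. Once the signal plateaued, test compound in PBS/DMF (final DMF 0.5%) was added. Fluorescence (ex 504 nm, em 523 nm) was monitored continuously for 1–2 h.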

For C=C1/C(=C\C=C2/CCC[C@]3(C)[C@@H]([C@H](C)CCCC(C)(C)O)CC[C@@H]23)C[C@@H](O)C[C@@H]1O [1,25(OH)2D3, 1,25-dihydroxyvitamin D3, reference compound], which “CYP24A1 mRNA levels, 1,25(OH)2D3 alone” value ([1]; 10^−9 M, 24 h, HEK293T cells) is on record?
The value was “significantly increased”.

With Cc1ccc(C=Nc2nc[nH]n2)c(O)c1 [3a, 2-{[(1H-1,2,4-Triazol-3-yl)imino]methyl}-5-methylphenol] as the compound, how does the MIC (C. albicans ATCC 10231 [2]) read?
The MIC was 64 µg/mL (≈ 316 µM).

What about the MIC (C. albicans ATCC 14053) of the same compound?
The MIC was 128 µg/mL (≈ 633 µM).

Which MIC (C. albicans ATCC 10231 [2]) does the source give for O=[N+]([O-])c1ccc(C=Nc2nc[nH]n2)c(O)c1 [3b, 2-{[(1H-1,2,4-Triazol-3-yl)imino]methyl}-5-nitrophenol] here?
The MIC was 64 µg/mL (≈ 274 µM).

And the MIC (C. albicans ATCC 14053)?
Its MIC is 64 µg/mL (≈ 274 µM).

What does the source list for Oc1ccc(O)c(C=Nc2ncn[nH]2)c1 [3c, 2-{[(1H-1,2,4-Triazol-5-yl)imino]methyl}benzene-1,4-diol]?
Interaction against varied fungal strains: F. solani 46492 (F. solani 46492): 32; Inhibition of C. albicans biofilm formation [3]: effectively inhibited; Interaction against varied fungal strains: C. albicans ATCC 24433 (C. albicans ATCC 24433): 16; Calcein leakage from LUVs (Calcein leakage assay): induced leakage of the contents in a dose-dependent manner; MIC (C. albicans ATCC 10231 [2]): 16 µg/mL (≈ 78.4 µM); Increase of MIC value in resistance development (C. albicans ATCC 10231 [4]): no more than 8 fold; Hemolysis of rabbit red blood cells (rabbit red blood cells; 16–128 μg mL^−1, 37 °C, 1 h): no significant hemolysis; Half hemolytic concentration (HC50) (rabbit red blood cells; rabbit red blood cells): > 256 µg/mL; Average concentration of 1,25(OH)2D3 remaining in HEK293T cell culture [5]: 495 pM; MIC (C. albicans ATCC 14053): 16 µg/mL (≈ 78.4 µM); Interaction against varied fungal strains: C. albicans ATCC 90028 (C. albicans ATCC 90028): 16; Disruption of pre-formed mature biofilms [6]: significantly disrupted; Interaction against varied fungal strains: FO MYA 3461 (FO MYA 3461): 32; Interaction against varied fungal strains: A. brasiliensis TCC 16404 [7]: 32; MIC [8]: 16 µg/mL (≈ 78.4 µM); Time–kill: growth of C. albicans ATCC 10231 (C. albicans ATCC 10231 [9]): complete inhibition; IC50 (CYP24A1): 202 µM; inhibition at 100 µM (CYP24A1; read-out: Inhibition of CYP24A1): 32%; Interaction against varied fungal strains: F. solani 52628 (F. solani 52628): 32; viability at 24 h, 64 μg mL^−1 [10]: > 95%; viability at 24 h, 128 μg mL^−1 [10]: > 80%; CYP24A1 mRNA expression, co-treatment with 1,25(OH)2D3 ([1]; 3c 10^−10 M + 1,25(OH)2D3 10^−9 M, 24 h, relative to 1,25(OH)2D3 alone): markedly enhanced; CYP24A1 mRNA expression, compound alone ([1]; 10^−7 M, HEK293T cells, versus solvent control): did not affect; also recorded: did not alter; Up-regulation of CYP24A1 mRNA levels when combined with 1,25(OH)2D3 ([1]; cellular models, combined with 1,25(OH)2D3): approximately twofold; viability at 24 h, 64 μg mL^−1 [11]: > 95%; viability at 24 h, 128 μg mL^−1 [11]: > 80%; SYTOX Green fluorescence (membrane integrity) (C. albicans ATCC 10231 [12]): gradual increase in fluorescence

Which results are given for Oc1ccc(Cl)cc1C=Nc1ncn[nH]1 [3d, 2-{[(1H-1,2,4-Triazol-5-yl)imino]methyl}-4-chlorophenol]?
MIC (C. albicans ATCC 10231 [2]): 128 µg/mL (≈ 575 µM); MIC (C. albicans ATCC 14053): 128 µg/mL (≈ 575 µM)

Which results are given for CS(=O)(=O)c1ccc(C=Nc2ncn[nH]2)cc1 [3e, 1-[4-(Methylsulfonyl)phenyl]-N-(1H-1,2,4-triazol-5-yl)methanimine]?
MIC (C. albicans ATCC 10231 [2]): 128 µg/mL (≈ 511 µM); MIC (C. albicans ATCC 14053): 128 µg/mL (≈ 511 µM)

For C(=Nc1ncn[nH]1)c1ccc(-c2ccccc2)cc1 [3f, 1-[(1,1′-Biphenyl)-4-yl]-N-(1H-1,2,4-triazol-5-yl)methanimine], which MIC (C. albicans ATCC 10231 [2]) is on record?
Its MIC is 128 µg/mL (≈ 516 µM).

And the MIC (C. albicans ATCC 14053)?
Its MIC is 128 µg/mL (≈ 516 µM).
